Reference: ChEMBL document CHEMBL2346542, “Preliminary biological evaluation and mechanism of action studies of selected 2-arylindoles against glioblastoma” (Bioorg Med Chem, 2013)
Active and inactive are the calls of the source. No cut-off for these calls is given here.

Tests used:
U-87 MG [1] = experiment: Induction of oxidative stress in human U87MG cells assessed as increase in reactive oxygens species generation at 100 uM after 1 hr by H2DCFDA dye based flow cytometry; assay type: functional, cell-based; conditions: U-87MG ATCC
Outline: (§1)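 1321N1 (DMEM, 10% FBS, 2 mM glutamine) or U87MG (EMEM, 10% FBS, glutamine, pyruvate, NEAA) cells seeded at 20,000/well and attached overnight. Loaded with 25 µM carboxy-H2DCFDA for 30 min at 37 °C in the dark, then treated for 60 min; TBHP 100 µM was the positive control, vehicle ≤0.5% ethanol/DMSO. Washed in HBSS, trypsinised, then flow cytometry at 488/519 nm.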

1321-N1 [2] = experiment: Induction of oxidative stress in human 1321N1 cells assessed as increase in reactive oxygens species generation at 100 uM after 1 hr by H2DCFDA dye based flow cytometry; assay type: functional, cell-based; outline: as §1
U-87 MG [3] = experiment: Induction of oxidative stress in human U87MG cells assessed as increase in reactive oxygens species generation at 500 uM after 1 hr by H2DCFDA dye based flow cytometry; assay type: functional, cell-based; conditions: U-87MG ATCC
Outline: (§2)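 Cells at 20,000/well in six-well plates, attached overnight. Loaded with 25 µM carboxy-H2DCFDA for 30 min at 37 °C in the dark, then given compound at 500 µM for 60 min. Positive control TBHP 100 µM. Washed in HBSS, trypsinized, resuspended in PBS, strained. Flow cytometry at FITC ex/em 488/519 nm. Vehicle ≤0.5% ethanol and DMSO.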

1321-N1 [4] = experiment: Induction of oxidative stress in human 1321N1 cells assessed as increase in reactive oxygens species generation at 500 uM after 1 hr by H2DCFDA dye based flow cytometry; assay type: functional, cell-based; outline: as §2
[5] = Antiproliferative activity against human U251MG cells assessed as inhibition of cell growth after 72 hrs by MTT assay; assay type: functional, cell-based; conditions: U-251, 72 h
Outline: (§3)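 Short-term GBM cultures derived from tumour biopsies, and U251MG, kept in Hams F10 with 10% foetal calf serum at 37 °C without CO2. Cells seeded at 10³ per well and grown 48 h. Then dosed at 0.01–1000 µM in quadruplicate, compound renewed every 24 h, followed by 24 h recovery in compound-free medium. MTT (1 mg/mL) added for 4 h, formazan dissolved in DMSO, OD570 read. IC50 from nonlinear regression vs untreated controls.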

[6] = Antiproliferative activity against human IN1760 cells assessed as inhibition of cell growth after 72 hrs by MTT assay; assay type: functional, cell-based; conditions: IN1760, 72 h; outline: as §3
[7] = Antiproliferative activity against human IN1265 cells assessed as inhibition of cell growth after 72 hrs by MTT assay; assay type: functional, cell-based; outline: as §3
[8] = Antiproliferative activity against human IN1472 cells assessed as inhibition of cell growth after 72 hrs by MTT assay; assay type: functional, cell-based; conditions: IN1472, 72 h; outline: as §3
[9] = Antiproliferative activity against human IN859 cells assessed as inhibition of cell growth […] by MTS assay; assay type: functional, cell-based
U-87 MG [10] = experiment: Induction of autophagy in human U87MG cells assessed as acidic vesicular organelle formation at 500 uM after 1 hr by acridine orange based flow cytometry in presence of 5 mM, MA; assay type: functional, cell-based; conditions: U-87MG ATCC
Outline: (§4)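 Acridine orange AVO assay as above: compound at 500 µM for 60 min, given together with 3-methyladenine 5 mM dissolved in medium. Then 3 µM acridine orange for 15 min at 37 °C, flow cytometry at ex/em 488/615 nm. Two experiments.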

1321-N1 [11] = experiment: Induction of autophagy in human 1321N1 cells assessed as acidic vesicular organelle formation at 500 uM after 1 hr by acridine orange based flow cytometry in presence of 5 mM, MA; assay type: functional, cell-based; outline: as §4
U-87 MG [12] = experiment: Induction of autophagy in human U87MG cells assessed as acidic vesicular organelle formation at 500 uM after 1 hr by acridine orange based flow cytometry; assay type: functional, cell-based; conditions: U-87MG ATCC
Outline: (§5)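 Cells at 20,000/well in six-well plates, attached overnight. Treated with compound at 500 µM for 60 min, then stained with 3 µM acridine orange for 15 min at 37 °C in the dark. Washed in PBS, trypsinized, strained. Red fluorescence read by flow cytometry at ex/em 488/615 nm (PE-Texas Red). Vehicle ≤0.5% ethanol. One of two experiments shown.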

1321-N1 [13] = experiment: Induction of autophagy in human 1321N1 cells assessed as acidic vesicular organelle formation at 500 uM after 1 hr by acridine orange based flow cytometry; assay type: functional, cell-based; outline: as §5
U-87MG ATCC = experiment: Antiproliferative activity against human U87MG cells assessed as inhibition of cell viability after 48 hrs by MTS assay in presence of 500 uM antioxidant, ascorbic acid; assay type: functional, cell-based
1321-N1 [14] = experiment: Antiproliferative activity against human 1321N1 cells assessed as inhibition of cell viability after 48 hrs by MTS assay in presence of 500 uM antioxidant, ascorbic acid; assay type: functional, cell-based
U-87 MG [15] = experiment: Induction of oxidative stress in human U87MG cells assessed as reactive oxygens species generation at 500 uM after 1 hr by H2DCFDA dye based flow cytometry in presence of 500 uM antioxidant, ascorbic acid; assay type: functional, cell-based; conditions: U-87MG ATCC
Outline: (§6)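 Run as the carboxy-H2DCFDA ROS flow-cytometry assay (25 µM dye for 30 min, then compound at 500 µM for 60 min, read at ex/em 488/519 nm), with ascorbic acid 500 µM added under the same procedure and time point.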

1321-N1 [16] = experiment: Induction of oxidative stress in human 1321N1 cells assessed as reactive oxygens species generation at 500 uM after 1 hr by H2DCFDA dye based flow cytometry in presence of 500 uM antioxidant, ascorbic acid; assay type: functional, cell-based; outline: as §6
[17] = Antiproliferative activity against human U87MG cells assessed as inhibition of cell growth after 48 hrs by MTS assay; assay type: functional, cell-based, U-87MG ATCC
Outline: (§7)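 1321N1 grown in DMEM with 10% FBS and 2 mM L-glutamine; U87MG in EMEM with 10% FBS, 2 mM L-glutamine, 1 mM pyruvate and 1% NEAA; 37 °C, 5% CO2. Seeded overnight at 3500 (1321N1) or 4000 (U87MG) cells/200 μl, 50–60% confluent. Compound added in quadruplicate for 48 h. MTS reagent added for 60 min, A490 read. IC50 vs vehicle (≤0.5% ethanol or DMSO) by nonlinear regression.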

[18] = Antiproliferative activity against human 1321N1 cells assessed as inhibition of cell growth after 48 hrs by MTS assay; assay type: functional, cell-based; outline: as §7
[19] = Antiproliferative activity against human U87MG cells assessed as inhibition of cell growth at 400 uM after 48 hrs by MTS assay; assay type: functional, U-87MG ATCC; conditions: U-87 MG, read-out: GI

With CC(C)(C)OO the Activity (U-87 MG [1]) was “Active” and the Activity (1321-N1 [2]) was “Active”.
For OCc1c(-c2ccccc2)[nH]c2ccccc12, the Activity (U-87 MG [3]) was “Active” and the Activity (1321-N1 [4]) was “Active”.
In the case of Oc1ccccc1-c1cc2ccccc2[nH]1 [2-(2'-HYDROXYPHENYL)-1H-INDOLE], the IC50 [5] is reported as 92 µM, the IC50 [6] is reported as > 1000 µM and the IC50 [7] is reported as 90 µM. The IC50 [8] was 48 µM, the IC50 [9] was 400 µM and the Activity (U-87 MG [10]) was “inactive”. For the same molecule, the Activity (1321-N1 [11]) was “inactive”, the Activity (U-87 MG [12]) was “Active” and the Activity (1321-N1 [13]) was “Active”. The inhibition (U-87MG ATCC) was “inactive”, the inhibition (1321-N1 [14]) was “inactive” and the Activity (U-87 MG [15]) was “inactive”. The Activity (1321-N1 [16]) was “inactive”, the Activity (U-87 MG [3]) was “Active” and the Activity (1321-N1 [4]) was “Active”.
In the case of COc1ccccc1-c1cc2ccccc2[nH]1 [2-(2'-METHOXYPHENYL)-1H-INDOLE], the Activity (U-87 MG [3]) is reported as “inactive”, the Activity (1321-N1 [4]) is reported as “inactive” and the IC50 ([17]; u-87mg atcc) is reported as “Not Active”. For the same molecule, the IC50 ([18]; 1321-n1) was “Not Active”.
In the case of O=Cc1c(-c2ccccc2)[nH]c2ccccc12 [2-PHENYL-1H-INDOLE-3-CARBALDEHYDE], the IC50 ([17]; u-87mg atcc) is reported as “Not Active” and the IC50 ([18]; 1321-n1) is reported as “Not Active”.
With c1ccc(-c2cc3ccccc3[nH]2)cc1 [2-PHENYL-1H-INDOLE] the Activity (U-87 MG [3]) was “inactive”, the Activity (1321-N1 [4]) was “inactive” and the inhibition of growth at 400 µM [19] was 7%. For the same molecule, the IC50 ([17]; u-87mg atcc) was “Not Active” and the IC50 ([18]; 1321-n1) was “Not Active”.
In the case of OCc1c[nH]c2ccccc12 [INDOLE-3-CARBINOL], the IC50 ([17]; Homo sapiens, U-87 MG, 48 h, read-out: IC50) is reported as 526 µM and the IC50 ([18]; Homo sapiens, 1321-N1, 48 h, read-out: IC50) is reported as 309 µM.
